Source: PubChem (Johns Hopkins Ion Channel Center)
An excerpt weighted towards active compounds, which were near 3.5% of everything screened.
MrgX1 allo act: human MrgX1 positive allosteric modulation, primary screen; AID 588675; Q96LB2; B-score at 10 µM; actives 0.63% (n = 310,000); MrgX1-HEK293, Fluo-4 calcium flux, FDSS; hits give high values;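 active = plate-corrected calcium response at least 3 library SD above typical, normal starting fluorescence, not activating the receptor alone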;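 also: compound read alongside a low EC10 to EC30 dose of BAM8-22 agonist; peak minus trough fluorescence over baseline measured at the second addition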
Target sequence (Q96LB2 whole entry, looked up): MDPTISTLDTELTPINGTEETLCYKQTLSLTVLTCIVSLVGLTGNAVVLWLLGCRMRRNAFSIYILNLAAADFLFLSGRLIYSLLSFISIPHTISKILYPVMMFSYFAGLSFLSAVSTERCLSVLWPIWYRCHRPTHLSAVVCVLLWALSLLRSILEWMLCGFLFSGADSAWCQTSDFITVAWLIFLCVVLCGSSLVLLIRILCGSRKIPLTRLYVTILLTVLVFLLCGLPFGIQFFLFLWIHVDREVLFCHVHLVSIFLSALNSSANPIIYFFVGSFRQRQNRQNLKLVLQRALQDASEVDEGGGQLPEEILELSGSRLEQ
RGS4 inh: inhibitors of human RGS4; P49798; HEK293 M3R/RGS4 inducible, Fluo-4 calcium flux; hits give high values; triggered by carbachol at its EC20; AID 463165; B-score at 10 µM; actives 0.45% (n = 310,000);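 active = B-score, a plate-corrected calcium signal, over three deviations above library mean, with baseline fluorescence within five deviations of library mean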;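 also: RGS4 expression induced by doxycycline in cells with stable M3 receptor; B-score is computed from the integrated fluorescence ratio over baseline after carbachol; higher B-score means a larger calcium signal and so more RGS4 inhibition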
Target sequence (P49798 whole entry, looked up): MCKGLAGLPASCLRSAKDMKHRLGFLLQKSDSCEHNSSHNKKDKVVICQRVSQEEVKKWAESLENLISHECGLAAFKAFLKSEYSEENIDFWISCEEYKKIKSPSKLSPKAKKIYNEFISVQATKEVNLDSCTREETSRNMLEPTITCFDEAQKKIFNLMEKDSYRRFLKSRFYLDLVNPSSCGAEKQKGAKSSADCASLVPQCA
MrgX1 agonist: human MrgX1 receptor agonism, primary screen; actives 0.44% (n = 310,000); Q96LB2; AID 588627; MrgX1-HEK293 cells, Fluo-4 calcium fluorescence, agonist mode; hits give high values; B-score at 10 µM;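 active = calcium response B-score plate-corrected fluorescence ratio at least 3 library SD, with starting fluorescence B-score inside 5 SD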
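Assay system: MrgX1-expressing HEK293 cells / Amount: fifteen thousand cells per well / Doses: test compound in the initial addition of three / Timing: cells plated overnight, dye loaded 0.5 h 37 °C, 0.5 h room temperature / Technique: kinetic calcium dye fluorescence, Fluo-4 NW / Control set: positive and negative controls per plate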
MrgX1 antag: blocks BAM8-22 activation of human MrgX1 receptor. Q96LB2. MRGX1-HEK293 calcium flux, Fluo-4, BAM8-22 antagonism; hits give low values. B-score at 10 µM. actives 1.3% (n = 310,000). AID 588676;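 active = calcium-response B-score plate-corrected more than 3 library SD below zero, starting fluorescence within 5 deviations, no agonist response on first addition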;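 also: peak minus trough fluorescence over baseline after final BAM8-22 challenge near maximal dose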
RGS4 act: RGS4 potentiation or activation; B-score at 10 µM; AID 463111; actives 0.92% (n = 310,000); HEK293 M3R/inducible RGS4, carbachol calcium flux Fluo4; hits give low values;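 active = B-score of the integrated calcium signal more than 4 SD below the library mean, with starting fluorescence not abnormally high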;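 also: negative B-score means reduced calcium response which marks RGS4 activation or potentiation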
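Material: M3R-expressing HEK293 line, RGS4 induced by doxycycline | Schedule: Overnight RGS4 induction, 30 min dye load 37 °C, 20 min compound RT | Measured by: Fluo4 fluorescence kinetic imaging of calcium | Read-out: Integrated calcium ratio converted to B score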
MrgX1 ant reconf: human MrgX1 receptor antagonism, re-confirmation screen; shares compounds with MrgX1 antag; MrgX1-HEK293, BAM8-22 calcium flux, Fluo-4; hits give low values; remaining BAM8-22 calcium response % of control (hits give low values), % at 10 µM; actives 19% (n = 2,300); AID 602420;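 active = remaining agonist calcium response no higher than 100% minus 3 SD of agonist-only control wells, with starting fluorescence near control levels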;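 also: agonist BAM8-22 given at a near maximal EC90 to ECmax level; peak minus minimum fluorescence divided by baseline after agonist addition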
HEK293 Ca flux: MrgX1 antagonist counter-screen hit in parental HEK293 cells | actives 2% (n = 4,000) | shares compounds with MrgX1 antag | fluorescence ratio F(max-min)/F0 at 10 µM | Fluo-4 calcium fluorescence, FDSS;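 active = duplicate-averaged calcium fluorescence ratio at least three times the standard deviation of buffer wells, a nonspecific response in parental cells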
HEK293 Ca counter: activity in parental HEK293 cells without MrgX1 | parental HEK293 calcium flux, Fluo-4 fluorescence ratio; hits give high values | fluorescence ratio F(max-min)/F0 at 10 µM | shares compounds with MrgX1 antag | AID 624114 | actives 0.4% (n = 4,000);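 active = calcium fluorescence ratio, averaged over duplicates, at least 3 SD of the buffer-well ratio, meaning a nonspecific response in receptor-free cells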;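 also: untransfected parental HEK293 lacking MrgX1 used as counterscreen for MrgX1 allosteric activators; fluorescence change taken during the second addition on a kinetic imager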
HEK293 Ca cntr2: MrgX1 activator counter-screen hit in parental HEK293 cells. shares compounds with MrgX1 antag. Fluo-4 calcium fluorescence (FDSS); hits give high values. fluorescence ratio F(max-min)/F0 at 10 µM. actives 8.7% (n = 4,000);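 active = calcium fluorescence ratio at least three times the spread of buffer wells, meaning a non-specific response in parental cells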
* marks the source's active call; other numbers are inactive results.

For COc1ccc(C2CC2/C(C)=N/OC(=O)C2CC2)cc1 (centres undefined) the results were MrgX1 allo act inactive, RGS4 inh inactive, MrgX1 agonist inactive, MrgX1 antag inactive and RGS4 act inactive.
O=C(O)Cn1nnnc1-c1ccc(F)cc1 was read as MrgX1 allo act inactive, RGS4 inh inactive, MrgX1 agonist inactive, MrgX1 antag -5.55*, RGS4 act inactive, MrgX1 ant reconf inactive, HEK293 Ca flux inactive, HEK293 Ca counter inactive and HEK293 Ca cntr2 inactive.
For CC1(C)CC(NCc2ccncc2)CC(C)(C)N1 the results were MrgX1 allo act inactive, RGS4 inh inactive, MrgX1 agonist inactive, MrgX1 antag -9.66*, RGS4 act inactive, MrgX1 ant reconf 85.6%*, HEK293 Ca flux inactive, HEK293 Ca counter inactive and HEK293 Ca cntr2 inactive.
Screening COc1cccc(OC)c1C(=O)N1CCN(Cc2ccccc2C)CC1 returned MrgX1 allo act inactive, RGS4 inh inactive, MrgX1 agonist inactive, MrgX1 antag -4.62*, RGS4 act inactive, MrgX1 ant reconf inactive, HEK293 Ca flux inactive, HEK293 Ca counter inactive and HEK293 Ca cntr2 inactive.
`COc1ccc(CNC(=O)CSc2nnnn2-c2ccccc2)cc1` gave MrgX1 allo act inactive, RGS4 inh inactive, MrgX1 agonist inactive, MrgX1 antag -9.87*, RGS4 act inactive, MrgX1 ant reconf inactive, HEK293 Ca flux inactive, HEK293 Ca counter inactive and HEK293 Ca cntr2 inactive.
Screening COC(=O)CSc1nnc(CSc2nc(C)cc(C)n2)o1 returned MrgX1 allo act inactive, RGS4 inh inactive, MrgX1 agonist inactive, MrgX1 antag inactive and RGS4 act inactive.
`O=C(CC1C(=O)NCCN1Cc1ccc(F)cc1)NCCN1CCCc2ccccc21` (centres undefined) gave MrgX1 allo act inactive, RGS4 inh inactive, MrgX1 agonist inactive, MrgX1 antag inactive and RGS4 act inactive.
Screening Cc1cccc(NC(=O)C2COc3ccccc3O2)c1 (centres undefined) returned MrgX1 allo act inactive, RGS4 inh inactive, MrgX1 agonist inactive, MrgX1 antag inactive and RGS4 act inactive.
For O=[N+]([O-])CC(c1ccccc1)P(=O)(c1ccccc1)c1ccccc1 (centres undefined) the results were MrgX1 allo act inactive, RGS4 inh inactive, MrgX1 agonist inactive, MrgX1 antag inactive and RGS4 act inactive.
COc1cc(/C=C2\COC/C(=C\c3ccc(O)c(OC)c3)C2=O)ccc1O was read as MrgX1 allo act inactive, RGS4 inh inactive, MrgX1 agonist inactive, MrgX1 antag inactive and RGS4 act inactive.
Cc1ccc(-c2nc(NC(=O)CSc3nnnn3-c3ccccc3)ns2)cc1 was read as MrgX1 allo act inactive, RGS4 inh inactive, MrgX1 agonist inactive, MrgX1 antag -6.66*, RGS4 act inactive, MrgX1 ant reconf inactive, HEK293 Ca flux inactive, HEK293 Ca counter inactive and HEK293 Ca cntr2 inactive.
`CC(O)CNc1nc2ccccc2n1CC(=O)N1CCN(Cc2ccccc2)CC1` (centres undefined) gave MrgX1 allo act inactive, RGS4 inh inactive, MrgX1 agonist inactive, MrgX1 antag inactive and RGS4 act inactive.
For NC(=O)CC(NC(=O)Cc1ccc(Cl)cc1)c1ccc(NC2CCCCCC2)c([N+](=O)[O-])c1 (centres undefined) the results were MrgX1 allo act inactive, RGS4 inh inactive, MrgX1 agonist inactive, MrgX1 antag inactive and RGS4 act inactive.
CCc1cccc(NC(=O)C2CCN(S(=O)(=O)c3ccc4[nH]c(=O)ccc4c3)CC2)c1 was read as MrgX1 allo act inactive, RGS4 inh inactive, MrgX1 agonist inactive, MrgX1 antag inactive and RGS4 act inactive.
Screening O=C(Nc1ccccc1)c1ccc[nH]1 returned MrgX1 allo act inactive, RGS4 inh inactive, MrgX1 agonist inactive, MrgX1 antag inactive and RGS4 act inactive.
For O=C(NCCCN1CCOCC1)c1cc2ccccc2cc1O the results were MrgX1 allo act inactive, RGS4 inh inactive, MrgX1 agonist inactive, MrgX1 antag -4.73*, RGS4 act inactive, MrgX1 ant reconf inactive, HEK293 Ca flux inactive, HEK293 Ca counter inactive and HEK293 Ca cntr2 inactive.
`COc1ccccc1CNC(=O)COc1cc2c(c3oc(=O)cc(C)c13)CCC(C)(C)O2` gave MrgX1 allo act inactive, RGS4 inh inactive, MrgX1 agonist inactive, MrgX1 antag -7.58*, RGS4 act inactive, MrgX1 ant reconf 62.3%*, HEK293 Ca flux inactive, HEK293 Ca counter inactive and HEK293 Ca cntr2 inactive.
CC1CCC(N2CCN(S(C)(=O)=O)CC2)CC1 (centres undefined) was read as MrgX1 allo act inactive, RGS4 inh inactive, MrgX1 agonist inactive, MrgX1 antag inactive and RGS4 act inactive.
For CC(C)c1ccc(NC2CCCN(C(=O)c3cnsn3)C2)cc1 (centres undefined) the results were MrgX1 allo act inactive, RGS4 inh inactive, MrgX1 agonist inactive, MrgX1 antag -6.78*, RGS4 act inactive, MrgX1 ant reconf inactive, HEK293 Ca flux inactive, HEK293 Ca counter inactive and HEK293 Ca cntr2 inactive.
Screening O=C(CCl)N(c1ccccc1)c1c[nH]c2ccccc12 returned MrgX1 allo act inactive, RGS4 inh inactive, MrgX1 agonist inactive, MrgX1 antag inactive and RGS4 act inactive.
Screening CC(C)(C)N/N=C/c1c(O)n(-c2ccc(Cl)cn2)c(=O)c2ccccc12 returned MrgX1 allo act inactive, RGS4 inh inactive, MrgX1 agonist inactive, MrgX1 antag inactive and RGS4 act inactive.
